Consider 28 compounds from ChEMBL document CHEMBL1147021, “Novel indole inhibitors of IMPDH from fragments: synthesis and initial structure-activity relationships” (Bioorg Med Chem Lett, 2006).

Values after ≈ are worked out from the molar mass of the structure shown.

For data set [1], the target named is T1, Inosine-5'-monophosphate dehydrogenase 2 (Homo sapiens, UniProt P12268). Nature of the data set: Inhibition of IMPDH2.
Data set [2] can be described thus: Distribution coefficient Log D of compound at pH 7.4. The format is physicochemical. As to conditions: octanol/water; call rule not given here. In short, it runs like this:
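Compound (1–2 mg) shaken for 1 h at 750 osc/min with octanol and pH 7.4 phosphate buffer (0.1 M KH2PO4/NaOH), each presaturated with the other for 18 h. Both layers filtered through 0.2 µm PTFE and analysed by HPLC. Log D taken as log of normalised peak area in octanol over that in buffer.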

For the next data set, the system named is PBMC. Nature of the data set: Antiproliferative activity against PBMC. In kind it is functional, cell-based. The settings on record: Homo sapiens.
The nature of data set [3]: Aqueous solubility at pH 5. In kind it is physicochemical. In short, it runs like this: (§1)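 Solid compound (0.5 mg) shaken in 150 mM phosphate buffer at room temperature for 90 min, then filtered. Filtrate concentration measured by HPLC (UV 254 nm) against a three-point calibration curve made from DMSO stocks. Done in duplicate at pH 7.4 and pH 5.0.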
A short description of data set [4]: Apparent permeability in Caco-2 cell from apical to basolateral. The format is ADME, cell-based. As to conditions: human. In short, it runs like this: (§2)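 Caco-2 monolayers (10-21 day culture, passage 30-40), confluence confirmed by TEER; medium replaced by HBSS pH 7.4. Test compound 1 µM, cassetted with 2 reference compounds (10 µM), added apically or basolaterally (n = 4); 2 h at 37 °C, 5% CO2. Receiver side analysed by LC-MSMS; Papp normalised to the known Papps of the reference compounds.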
(In general: Caco-2 monolayers are a common model of the intestinal barrier.)

A short description of data set [5]: Apparent permeability in Caco-2 cell from basolateral to apical. The format is ADME, cell-based. As to conditions: human. In short, it runs like this:
as §2

The target in data set [6] is T1, Inosine-5'-monophosphate dehydrogenase 2. Nature of the data set: Inhibition of IMPDH2 at 30 uM.
Data set [7] in a line: Aqueous solubility at pH 7.4. The format is physicochemical. In short, it runs like this: as §1

As a reminder, the IC50 is the point on the concentration scale where inhibition reaches its midpoint. A higher IC50 goes with weaker potency in that assay. In data set [1], `CCOC(=O)c1ccc2c(-c3ccncc3)c[nH]c2c1` had an IC50 of 0.586 µM.
Same read-out and setting: as for `O=S(=O)(Nc1cccc2c(-c3ccncc3)c[nH]c12)c1ccccc1`, the figure is 6.21 µM.
As a reminder, the logD is lipophilicity at a set pH, counting ionised and neutral species. Read a low logD as lower lipophilicity. The term solubility denotes how much of the substance goes into solution per volume. Lower therefore signals little dissolved substance. The term Papp A→B denotes how fast a substance crosses the layer from the apical side. As usually defined, the Papp B→A is the apparent permeability from the basolateral to the apical side of a cell layer. The compound `O=S(=O)(Nc1ccc2c(-c3ccncc3)c[nH]c2c1)c1ccccc1` registered a log distribution coefficient (logD) in data set [2] of 2.01. Also, the results for the IC50 (in data set [1]; with PBMC) were 0.364 µM and 14 µM, respectively. In data set [3], the concentration in solution (solubility) was 8 µg/mL (≈ 22.9 µM). For the same compound, the apical-to-basolateral permeability (Papp A→B) in data set [4] came out at 6.5 ×10⁻⁶ cm/s. The apparent permeability from basolateral to apical (Papp B→A) in data set [5] was determined as 9.3 ×10⁻⁶ cm/s.
`CN(C(=O)Nc1cccc2c(C#N)cn(C)c12)c1ccccc1`: the IC50 in data set [1] came to 7.85 µM.
Regarding `Cn1cc(C#N)c2ccc(NC(=O)Nc3ccccc3)cc21`, the concentration for half-maximal inhibition (IC50) in data set [1] is 0.722 µM; with PBMC, 14 µM.
As to `N#Cc1c[nH]c2cc(N)ccc12`, in data set [6], the half-inhibitory concentration (IC50) result is “Not Active”.
For the compound `O=C(NOCc1ccccc1)Nc1ccc2c(-c3ccncc3)c[nH]c2c1`, the logD in data set [2] was 3.54. Besides, the results for the solubility in data set [7] and in data set [3] were 3.2 µg/mL (≈ 8.93 µM) and 17.5 µg/mL (≈ 48.8 µM), respectively. Further, the half-maximal inhibitory concentration (IC50) was determined as 0.076 µM in data set [1] and 4.6 µM in the data set with PBMC. In data set [4], the apparent permeability from apical to basolateral (Papp A→B) was determined as 6.5 ×10⁻⁶ cm/s. Further, the basolateral-to-apical permeability (Papp B→A) in data set [5] was found to be 7.3 ×10⁻⁶ cm/s.
Consider `CN(C(=O)Nc1ccc2c(C#N)c[nH]c2c1)c1ccccc1`, for which the IC50 in data set [1] was 15.4 µM. In other words, the double-digit micromolar range.
As for `N#Cc1c[nH]c2c(OCc3ccccc3)cccc12`, in data set [6], the 50% inhibitory concentration (IC50) entry is listed as “Not Active”.
On to `CCn1cc(C#N)c2ccc(NS(=O)(=O)Cc3ccccc3)cc21`, for which the IC50 result in data set [6] is listed as “Not Active”.
For the compound `c1ccc(-c2ccc3c(-c4ccncc4)c[nH]c3c2)cc1`, the concentration for half-maximal inhibition (IC50) was 0.456 µM in data set [1] and 10 µM in the data set on PBMC.
For orientation: Inhibition means the percentage by which the read-out fell short of the control. `N#Cc1c[nH]c2cc(Nc3nc4ccccc4o3)ccc12` returned an Inhibition in data set [6] of 48%.
`Cc1[nH]c2cc(NS(=O)(=O)c3ccccc3)ccc2c1-c1ccncc1`: the IC50 in data set [1] was 0.222 µM. That is a sub-micromolar value.
In turn, `Cn1cc(C#N)c2ccc(NC(=O)NOCc3ccccc3)cc21` displayed a logD in data set [2] of 2.74. Also, the values for the solubility in data set [7] and in data set [3] were 4 µg/mL (≈ 12.5 µM) and 4.5 µg/mL (≈ 14 µM), respectively. Also, the results for the half-inhibitory concentration (IC50) (in data set [1]; with PBMC) were 1.17 µM and 17 µM, respectively. Besides, the Papp A→B in data set [4] is 19.3 ×10⁻⁶ cm/s. In data set [5], the Papp B→A was determined as 19.1 ×10⁻⁶ cm/s.
In data set [1], `CNOC(=O)Nc1ccc2c(C#N)cn(C)c2c1` displayed an IC50 of 4.04 µM. That is a single-digit micromolar value.
On the same count and under the same terms, as for `Cn1cc(C#N)c2cccc(Nc3nc4ccccc4o3)c21`, the figure is 58.4 µM.
The same measure, in the same setting: as for `CN(C(=O)Nc1cccc2c(-c3ccncc3)c[nH]c12)c1ccccc1`, the figure is 19.5 µM.
In the case of `CN(C(=O)Nc1ccc2c(-c3ccncc3)c[nH]c2c1)c1ccccc1`, in data set [2], the pH-dependent lipophilicity (logD) is 2.93. The figures for the IC50 (in data set [1]; in the data set on PBMC) were 0.084 µM and 12 µM, respectively. For the same compound, the concentration in solution in data set [3] (solubility) was 42 µg/mL (≈ 123 µM). The Papp A→B in data set [4] was found to be 14.3 ×10⁻⁶ cm/s. Moreover, the Papp B→A in data set [5] turned out to be 6.7 ×10⁻⁶ cm/s.
Regarding `O=C(NOCc1ccccc1)Nc1cccc2c(-c3ccncc3)c[nH]c12`, in data set [1], the IC50 amounted to 1.36 µM.
On to `O=C(Nc1ccccc1)Nc1ccc2c(-c3ccncc3)c[nH]c2c1`, for which the IC50 result in data set [6] is given as “Not Active”.
Turning to `CONC(=O)Nc1ccc2c(-c3ccncc3)c[nH]c2c1`, in data set [1], the concentration for half-maximal inhibition (IC50) came to 1.11 µM. In other words, the single-digit micromolar range.
Still for that read-out and setting: as for `Cn1cc(C#N)c2ccc(NS(=O)(=O)Cc3ccccc3)cc21`, the figure is 21 µM; as for `Cn1cc(C#N)c2ccc(NS(=O)(=O)c3ccccc3)cc21`, 7.68 µM; as for `CN(C(=O)Nc1ccc2c(C#N)cn(C)c2c1)c1ccccc1`, 17 µM.
On the same count and under the same terms, for `N#Cc1c[nH]c2cc(OCc3ccccc3)ccc12` the value was 71.8 µM.
In data set [2], `Cn1cc(C#N)c2ccccc21` registered a logD of 2.3. Besides, the apical-to-basolateral permeability (Papp A→B) in data set [4] amounted to 36.7 ×10⁻⁶ cm/s. Also, the basolateral-to-apical permeability (Papp B→A) in data set [5] was found to be 37.4 ×10⁻⁶ cm/s.
The compound `c1ccc2c(-c3ccncc3)c[nH]c2c1` showed a logD in data set [2] of 2.81. Also, the IC50 in the data set with PBMC came to 28 µM. The Papp A→B in data set [4] amounted to 26.2 ×10⁻⁶ cm/s. Moreover, the Papp B→A in data set [5] is 23.9 ×10⁻⁶ cm/s.
Compound `Cc1[nH]c2cc(NC(=O)N(C)c3ccccc3)ccc2c1-c1ccncc1` showed a half-inhibitory concentration (IC50) in data set [1] of 0.128 µM.
